Measured values as given in ChEMBL document CHEMBL1133763, “Synthesis and immunosuppressive activity of novel prodigiosin derivatives” (J Med Chem, 2000).
In brackets after ≈: the same amount, converted by molar mass.

species on record: Mus musculus; test: The concentration inhibiting 50% cell proliferation of murine Splenocytes induced by the mitogen Concanavalin A of mice; format: functional; details: not given
Procedure, shortened: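 Spleens from C57Bl/6 mice; splenocytes at 4 × 10^5 cells/well in triplicate with Con A 1.7 µg/mL and varying compound concentrations in complete RPMI 1640. 72 h at 37 °C, 5% CO2; [3H]thymidine 0.2 µCi/well during final 18 h; uptake counted by scintillation. IC50 from % inhibition of cpm versus control; mean ± SD of ≥3 experiments.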

Structure (SMILES)	IC50
CCCCCCCCCCCC1=N/C(=C\c2[nH]c(-c3cc4cc(Cl)ccc4[nH]3)cc2OC)C=C1	> 1 µg/mL
COc1cc(-c2ccc[nH]2)[nH]c1/C=C1/C=CC(CCCCCCO)=N1	0.0564 µg/mL (≈ 0.166 µM)
CCCCCCCCCCCC1=N/C(=C\c2[nH]c(-c3ccc[nH]3)cc2O)C=C1	> 1 µg/mL
COC(=O)CCCCCC1=N/C(=C\c2[nH]c(-c3ccc[nH]3)cc2OC)C=C1	> 1 µg/mL
CCCCCCCCCCCCCC1=N/C(=C\c2[nH]c(-c3ccc[nH]3)cc2OCc2ccccc2)C=C1	0.262 µg/mL (≈ 0.526 µM)
CCCCCCCC1=N/C(=C\c2[nH]c(-c3ccc[nH]3)cc2OCc2ccccc2)C=C1	0.0036 µg/mL (≈ 0.0087 µM)
C1=C/C(=C/c2[nH]c(-c3ccc[nH]3)cc2OCc2ccccc2)N=C1Cc1ccccc1	0.0065 µg/mL (≈ 0.016 µM)
CCCCCCCCCCCC1=N/C(=C\c2[nH]c(-c3ccc[nH]3)cc2OC(C)C)C=C1	0.0026 µg/mL (≈ 0.00617 µM)
CCCCCCCCCCCC1=N/C(=C\c2[nH]c(-c3cc4ccccc4[nH]3)cc2OC)C=C1	0.25 µg/mL (≈ 0.564 µM)
CCCCCCCCCCCC1=N/C(=C\c2[nH]c(-n3cncn3)cc2OC)C=C1	> 1 µg/mL
CCCCCCCCCCCC1=N/C(=C\c2[nH]c(-c3cc4cc(OC)ccc4[nH]3)cc2OC)C=C1	0.128 µg/mL (≈ 0.27 µM)
COc1cc(-c2ccc[nH]2)[nH]c1/C=C1/C=CC(CCCCCC(=O)O)=N1	> 1 µg/mL
CCCCCCCCCCCC1=N/C(=C\c2ccc(-c3ccc[nH]3)[nH]2)C=C1	0.4 µg/mL (≈ 1.1 µM)
COc1cc(-c2ccc[nH]2)[nH]c1/C=C1/C=CC(CCc2ccccc2)=N1	0.0075 µg/mL (≈ 0.0218 µM)
CCCCCCCC1=N/C(=C\c2[nH]c(-c3ccc[nH]3)cc2OC)C=C1	0.0056 µg/mL (≈ 0.0166 µM)
CCCCCCCCCCCC1=N/C(=C\c2[nH]c(-c3ccccc3)cc2OC)C=C1	> 1 µg/mL
CCCCCCCCCCCC1=N/C(=C\c2[nH]c(C(=O)NCC)cc2OC)C=C1	> 1 µg/mL
COc1cc(-c2ccc[nH]2)[nH]c1/C=C1/C=CC(CCCCCCCCCCC(=O)O)=N1	> 1 µg/mL
COc1cc(-c2ccc[nH]2)[nH]c1/C=C1/C=CC(CCCCCCCC#N)=N1	0.0162 µg/mL (≈ 0.0447 µM)
CCCCCCCCCCC1=N/C(=C\c2[nH]c(-c3ccc[nH]3)cc2OC)C=C1	0.0018 µg/mL (≈ 0.00474 µM)

test system: B16; test: Cytotoxicity, ability to inhibit viability of murine resting lymphocytes, murine B16 melanoma cells and human K562 erythroleukemia cells by 50% by […]; format: functional, cell-based; details: Mus musculus
Procedure, shortened: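 Murine resting lymphocytes (4 × 10^5 cells/well), murine B16 melanoma and human K562 cells (1 × 10^5 cells/well each) seeded in triplicate with a range of compound concentrations in complete RPMI 1640 (10% inactivated FCS); DMSO stocks at 2 mg/mL diluted at use. MTT added for last 4 h of 48 h culture; formazan dissolved in HCl–2-propanol, OD 570/690 nm; IC50 from % inhibition versus control.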

Structure (SMILES)	IC50
CCCCCCCCCCCC1=N/C(=C\c2[nH]c(-c3cc4cc(Cl)ccc4[nH]3)cc2OC)C=C1	> 1 µg/mL
COc1cc(-c2ccc[nH]2)[nH]c1/C=C1/C=CC(CCCCCCO)=N1	0.787 µg/mL (≈ 2.32 µM)
CCCCCCCCCCCC1=N/C(=C\c2[nH]c(-c3ccc[nH]3)cc2O)C=C1	> 1 µg/mL
COC(=O)CCCCCC1=N/C(=C\c2[nH]c(-c3ccc[nH]3)cc2OC)C=C1	> 1 µg/mL
CCCCCCCCCCCCCC1=N/C(=C\c2[nH]c(-c3ccc[nH]3)cc2OCc2ccccc2)C=C1	2.78 µg/mL (≈ 5.59 µM)
CCCCCCCC1=N/C(=C\c2[nH]c(-c3ccc[nH]3)cc2OCc2ccccc2)C=C1	0.178 µg/mL (≈ 0.43 µM)
C1=C/C(=C/c2[nH]c(-c3ccc[nH]3)cc2OCc2ccccc2)N=C1Cc1ccccc1	0.279 µg/mL (≈ 0.688 µM)
CCCCCCCCCCCC1=N/C(=C\c2[nH]c(-c3ccc[nH]3)cc2OC(C)C)C=C1	0.282 µg/mL (≈ 0.669 µM)
CCCCCCCCCCCC1=N/C(=C\c2[nH]c(-c3cc4ccccc4[nH]3)cc2OC)C=C1	> 1 µg/mL
CCCCCCCCCCCC1=N/C(=C\c2[nH]c(-n3cncn3)cc2OC)C=C1	> 1 µg/mL
CCCCCCCCCCCC1=N/C(=C\c2[nH]c(-c3cc4cc(OC)ccc4[nH]3)cc2OC)C=C1	> 1 µg/mL
COc1cc(-c2ccc[nH]2)[nH]c1/C=C1/C=CC(CCCCCC(=O)O)=N1	> 1 µg/mL
CCCCCCCCCCCC1=N/C(=C\c2ccc(-c3ccc[nH]3)[nH]2)C=C1	1.22 µg/mL (≈ 3.34 µM)
COc1cc(-c2ccc[nH]2)[nH]c1/C=C1/C=CC(CCc2ccccc2)=N1	0.299 µg/mL (≈ 0.871 µM)
CCCCCCCCCCCC1=N/C(=C\c2[nH]c(-c3ccccc3)cc2OC)C=C1	> 1 µg/mL
CCCCCCCCCCCC1=N/C(=C\c2[nH]c(C(=O)NCC)cc2OC)C=C1	> 1 µg/mL
COc1cc(-c2ccc[nH]2)[nH]c1/C=C1/C=CC(CCCCCCCCCCC(=O)O)=N1	> 1 µg/mL
COc1cc(-c2ccc[nH]2)[nH]c1/C=C1/C=CC(CCCCCCCC#N)=N1	0.235 µg/mL (≈ 0.648 µM)
CCCCCCCCCCC1=N/C(=C\c2[nH]c(-c3ccc[nH]3)cc2OC)C=C1	0.156 µg/mL (≈ 0.411 µM)

test system: B16; test: Selectivity index was evaluated; format: functional, Mus musculus; details: not given
Procedure, shortened: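 Ratio of mean IC50 for MTT viability in K562, B16 and resting lymphocytes (averaged over the three) to IC50 for Con A-stimulated splenocyte proliferation.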

Structure (SMILES)	Selectivity index
COc1cc(-c2ccc[nH]2)[nH]c1/C=C1/C=CC(CCCCCCO)=N1	14
CCCCCCCCCCCCCC1=N/C(=C\c2[nH]c(-c3ccc[nH]3)cc2OCc2ccccc2)C=C1	11
CCCCCCCC1=N/C(=C\c2[nH]c(-c3ccc[nH]3)cc2OCc2ccccc2)C=C1	49
C1=C/C(=C/c2[nH]c(-c3ccc[nH]3)cc2OCc2ccccc2)N=C1Cc1ccccc1	43
CCCCCCCCCCCC1=N/C(=C\c2[nH]c(-c3ccc[nH]3)cc2OC(C)C)C=C1	108
CCCCCCCCCCCC1=N/C(=C\c2ccc(-c3ccc[nH]3)[nH]2)C=C1	3
COc1cc(-c2ccc[nH]2)[nH]c1/C=C1/C=CC(CCc2ccccc2)=N1	40
CCCCCCCC1=N/C(=C\c2[nH]c(-c3ccc[nH]3)cc2OC)C=C1	29
COc1cc(-c2ccc[nH]2)[nH]c1/C=C1/C=CC(CCCCCCCC#N)=N1	14
CCCCCCCCCCC1=N/C(=C\c2[nH]c(-c3ccc[nH]3)cc2OC)C=C1	87
